Results reported in paper PMC9593962 (Journal of chemical information and modeling, 2021).

Tests used:
hERG = hERG (Homo sapiens, UniProt Q12809); assay: Patch-clamp electrophysiology of hERG blockade in HEK 293 cells; type: cell-based; conditions: for IC50: read-out: IC50 at hERG, patch-clamp, whole cell tail currents
Procedure, shortened: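 Whole-cell patch clamp of hERG (described as mutants) expressed in HEK 293 cells. Pipette: 10 mM KCl, 110 mM K-aspartate, 5 mM MgCl2, 5 mM Na2ATP, 10 mM EGTA, 5 mM HEPES, 1 mM CaCl2, pH 7.2. Holding at −80 mV, 1-s step to +50 mV, tail current read at −100 mV. Test compound freshly dissolved in Tyrode, used within two hours.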

rDAT = rDAT (Rattus norvegicus, UniProt P23977); assay: Radioligand binding assay of rDAT with [3H]WIN35,428 in rat striatal membranes
rDAT, sequence (P23977 whole entry): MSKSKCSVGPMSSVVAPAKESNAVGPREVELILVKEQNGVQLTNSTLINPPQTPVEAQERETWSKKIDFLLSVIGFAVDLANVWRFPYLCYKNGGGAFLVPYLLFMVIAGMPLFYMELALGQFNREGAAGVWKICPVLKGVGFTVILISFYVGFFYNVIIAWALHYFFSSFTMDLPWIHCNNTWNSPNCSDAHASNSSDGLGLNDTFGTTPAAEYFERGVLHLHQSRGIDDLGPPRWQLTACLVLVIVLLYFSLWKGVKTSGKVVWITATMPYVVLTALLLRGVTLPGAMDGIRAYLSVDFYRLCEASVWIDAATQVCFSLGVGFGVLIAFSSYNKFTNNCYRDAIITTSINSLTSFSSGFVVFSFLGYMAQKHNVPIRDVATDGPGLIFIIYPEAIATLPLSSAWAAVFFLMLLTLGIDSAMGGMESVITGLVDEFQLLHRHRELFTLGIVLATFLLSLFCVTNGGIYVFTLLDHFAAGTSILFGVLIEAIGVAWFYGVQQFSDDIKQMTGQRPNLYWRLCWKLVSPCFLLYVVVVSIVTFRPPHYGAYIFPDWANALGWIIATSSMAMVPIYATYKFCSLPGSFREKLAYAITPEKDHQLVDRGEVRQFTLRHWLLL

hERG, sequence (Q12809 whole entry): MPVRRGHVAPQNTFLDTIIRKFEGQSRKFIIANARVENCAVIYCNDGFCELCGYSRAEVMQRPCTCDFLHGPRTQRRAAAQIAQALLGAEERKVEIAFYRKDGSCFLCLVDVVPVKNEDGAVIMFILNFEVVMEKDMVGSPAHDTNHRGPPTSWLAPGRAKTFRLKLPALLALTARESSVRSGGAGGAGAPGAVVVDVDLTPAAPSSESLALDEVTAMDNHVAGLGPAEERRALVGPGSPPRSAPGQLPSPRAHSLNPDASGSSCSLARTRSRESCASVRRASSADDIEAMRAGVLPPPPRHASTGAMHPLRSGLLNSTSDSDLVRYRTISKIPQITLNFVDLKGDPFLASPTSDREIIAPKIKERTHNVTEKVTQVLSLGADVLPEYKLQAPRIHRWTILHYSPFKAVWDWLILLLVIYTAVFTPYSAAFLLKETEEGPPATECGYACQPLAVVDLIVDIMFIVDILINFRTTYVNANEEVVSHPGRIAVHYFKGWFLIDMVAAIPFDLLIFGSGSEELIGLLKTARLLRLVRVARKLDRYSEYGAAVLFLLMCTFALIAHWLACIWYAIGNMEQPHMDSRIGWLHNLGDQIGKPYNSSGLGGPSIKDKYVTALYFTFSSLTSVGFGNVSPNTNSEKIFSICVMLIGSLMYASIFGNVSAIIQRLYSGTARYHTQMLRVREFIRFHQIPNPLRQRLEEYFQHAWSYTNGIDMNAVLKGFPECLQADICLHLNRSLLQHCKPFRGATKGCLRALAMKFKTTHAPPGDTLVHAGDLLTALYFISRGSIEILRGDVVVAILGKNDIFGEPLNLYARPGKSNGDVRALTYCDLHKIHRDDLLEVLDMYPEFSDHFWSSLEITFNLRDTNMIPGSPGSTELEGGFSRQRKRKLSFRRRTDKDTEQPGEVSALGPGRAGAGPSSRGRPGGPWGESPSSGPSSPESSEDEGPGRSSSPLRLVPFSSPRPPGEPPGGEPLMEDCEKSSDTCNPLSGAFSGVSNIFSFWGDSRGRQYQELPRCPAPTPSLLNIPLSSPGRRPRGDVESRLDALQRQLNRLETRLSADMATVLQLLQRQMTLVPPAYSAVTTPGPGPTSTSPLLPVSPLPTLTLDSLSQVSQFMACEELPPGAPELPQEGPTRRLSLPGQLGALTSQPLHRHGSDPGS

Structure (SMILES): Fc1ccc(C(SCCNCCCc2ccccc2)c2ccc(F)cc2)cc1 [JJC8-016]
- IC50 (hERG): 60 nM

Structure (SMILES): [O-][S+](CCN1CCN(CC(O)Cc2ccccc2)CC1)C(c1ccc(F)cc1)c1ccc(F)cc1 (centres unmarked) [JJC8-088]
- fold lower affinity than JJC8-016 at hERG (hERG; ratio of IC50 values, JJC8-088 versus JJC8-016): ~ 2 fold
- IC50 (hERG): 130 nM
- fold higher affinity than JJC8-016 at DAT (rDAT; ratio of Ki values, JJC8-088 versus JJC8-016): ~ 90 fold
- Ki (rDAT; read-out: Ki at DAT, [3H]WIN35,428 as the radioligand): 2.6 nM
